High-throughput results (PubChem BioAssay)
In the library only some 1.6% were active in any assay of this set; here they are far more common.
HNF4A DNA FP: change in binding of human HNF4 alpha to DNA; P41235; HNF4a-FITC DNA binding, fluorescence polarization, 1 h; activity change, % at 10 µM; actives 0.3% (n = 360,000); in the data active means activity change above about 30%, passing the limit was not always enough
TPT1 inh: inhibitors of Candida albicans tRNA 2'-phosphotransferase TPT1. recombinant caTPT1, FP RNA substrate dephosphorylation. inhibition, % at 5 µM. actives 0.81% (n = 300,000). AID 1962;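 active means inhibition above the mean of all tested compounds plus 3 SD, set per screening campaign, cut at about 24% in these data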;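 further: plate controls were DMSO alone for no effect and ferristatin control at 100 nM for full effect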
SENP1 FRET inh: inhibitors of human SENP1 SUMO protease catalytic domain. Q9P0U3. recombinant SENP1 catalytic domain, CyPet-SUMO1-YPet FRET cleavage. inhibition, % at 10 µM. actives 0.21% (n = 360,000);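 active means inhibition at least 30% at 10 µM, raw YFP signal under a set limit, fluorescence ratio 0.5 to 1.5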;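 further: 0% = enzyme with DMSO and 100% = no enzyme wells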
Target sequence (Q9P0U3 419-644 limits assumed): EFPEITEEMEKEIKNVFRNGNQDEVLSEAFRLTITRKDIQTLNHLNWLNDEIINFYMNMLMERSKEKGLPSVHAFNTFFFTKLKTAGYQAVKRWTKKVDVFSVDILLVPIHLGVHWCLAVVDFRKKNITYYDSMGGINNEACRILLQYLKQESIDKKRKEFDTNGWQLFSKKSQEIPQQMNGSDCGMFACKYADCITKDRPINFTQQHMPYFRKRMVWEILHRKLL
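system = hSENP1 catalytic domain, recombinant | reagent = SFCypet-SUMO1-SFYpet substrate at 25 nM | doses = one dose per compound, 10 µM, 0.5% DMSO | incubation = enzyme reaction for 50 min at room temperature, dark | measured by = FRET, CFP and YFP emission | controls = no-enzyme low, enzyme-DMSO high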
CSN deneddyl inh: inhibitors of human CSN-mediated cullin deneddylation; AID 651999; Purified CSN, SCF-Nedd8-OG deneddylation, fluorescence polarization; actives 0.38% (n = 360,000); Q92905; inhibition, % at 12.5 µM;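 active means pattern-corrected inhibition above about 35%, with an unprinted fluorescence ratio check between 0.5 and 1.5, limit read from the data, passing the limit was not always enough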;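 further: 0% = enzyme with substrate and 100% = substrate without enzyme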
Target sequence (Q92905 whole entry, looked up, one chain of several): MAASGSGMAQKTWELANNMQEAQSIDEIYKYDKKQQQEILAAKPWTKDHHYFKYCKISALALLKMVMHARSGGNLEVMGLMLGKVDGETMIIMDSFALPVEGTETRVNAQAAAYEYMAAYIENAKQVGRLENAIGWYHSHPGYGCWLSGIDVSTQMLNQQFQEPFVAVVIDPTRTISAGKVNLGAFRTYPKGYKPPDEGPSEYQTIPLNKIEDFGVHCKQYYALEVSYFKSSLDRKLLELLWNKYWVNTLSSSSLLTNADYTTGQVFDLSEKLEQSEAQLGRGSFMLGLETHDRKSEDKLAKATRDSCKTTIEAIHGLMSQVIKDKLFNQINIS
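Test system: Human Csn5 produced in HEK293T cells | Compound: 12.5 µM single point | Times: 90 min, room temperature | Signal: Fluorescence polarization readout | Read-out basis: % inhibition of substrate cleavage by Csn5 | Controls: no-enzyme wells high, enzyme-with-substrate wells low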
Rpn11 inh: inhibitors of human proteasome Rpn11. AID 588493. inhibition, % at 20 µM. actives 0.59% (n = 360,000). human 26S proteasome, Ub4-pepOG fluorescence polarization; 20S core pre-blocked with epoxomicin;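 active means inhibition at 20 µM, scaled to each plate's controls, above about 33%, limit read from the data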
The depositor's hits bear a star; / = no result shown; + = active, no number.

SMILES	HNF4A DNA FP	TPT1 inh	SENP1 FRET inh	CSN deneddyl inh	Rpn11 inh
Cc1c(N=C2N=C(NC(=O)c3ccc(F)cc3)c3ccccc32)c(=O)n(-c2ccccc2)n1C	75*	15	21	-103	/
CCn1cc(C(=O)N[C@@H](CCSC)C(=O)NCCCOC)c(=O)c2cc3c(cc21)OCO3	1	0	0	2	2
CCc1ccc(/C(C)=N/NC(=O)CNC(=O)/C=C/c2ccco2)cc1	-60	1	2	38*	/
Cc1ccc(S(=O)(=O)N2CCOCC2)cc1C(=O)OCC(=O)NC1CC1	1	/	-2	60*	2
COc1ccc2c(COC(=O)c3n[nH]c4ccccc34)cc(=O)oc2c1	1	2	-17	38*	28
Cc1ccc2c(c1)N(Cc1cccc(C#N)c1)C=NS2(=O)=O	-2	-2	-1	100*	-6
Fc1ccc2c(c1)C(c1ccc(N3CCOCC3)cc1)=NNC(c1cccs1)=N2	15	-3	42*	9	82*
C=CCNc1nc(NCCOC)c2sc(-c3ccccc3)cc2n1	1	/	0	2	-8
Nc1nc(SCC(=O)NCC2CCCO2)[nH]c(=O)c1NC(=O)c1ccco1 (centres undefined)	3	-1	1	46*	4
CCOc1ccccc1C(=O)Nc1ccc(S(=O)(=O)N2CCN(C)CC2)cc1	0	/	1	3	-4
CCOC(=O)c1ccc(-n2cnc(-c3ccc([N+](=O)[O-])cc3)c2)cc1	17	/	1	5	5
NC(=S)c1cc2ccc(O)cc2oc1=O	34	/	10	46*	13
CN1CCN(C(=O)c2cnc(Cc3c[nH]c4ccccc34)c(I)c2)CC1	7	/	1	62*	-3
COc1ccccc1OCC(=O)NNC(=O)Nc1ccc(Cl)cc1	5	7	0	-5	9
COc1ccc(C(=O)N/N=C(/C)c2cccc(NC(=O)c3ccccc3F)c2)cc1	0	-4	1	1	-8
CC(C)c1nc2sc3c(SCC(=O)NCc4ccco4)ncnc3c2c2c1CCC2	-23	8	-13	46*	0
O=[N+]([O-])c1ccc(N/N=C/c2ccc(OCc3cccc4ccccc34)cc2)nc1	35*	14	-27	70*	/
COc1ccc(NC(=O)C2CCN(S(=O)(=O)c3ccc(Cl)c(C(F)(F)F)c3)CC2)cn1	5	/	1	-3	1
Cc1cc(NCCCN(C)C)n2c(nc3ccccc32)c1C#N	-4	3	-74	5	6
CCCCCCCCN1C(=O)[C@H](CC(=O)NCc2cccc(C(F)(F)F)c2)C[C@@]2(C(=O)OCC)CCCC=C12	3	/	2	-5	/
Cc1ccc2nc(C)cc(NCCO)c2c1	0	-1	-3	77*	2
Nc1cc(-c2ccccc2)nn1S(=O)(=O)c1ccc(Br)cc1	2	1	-3	+	-3
O=c1c2ccc(F)cc2sn1-c1ccccc1	29*	/	1	-3	-12
O=Cc1ccc(-c2nc3ccccc3s2)o1	2	6	-23	7	1
CCN(CC)c1ccc(C=Nc2cccc(S(=O)(=O)N3CCOCC3)c2)c(O)c1	4	/	-3	-5	1
SMILES	HNF4A DNA FP	TPT1 inh	SENP1 FRET inh	CSN deneddyl inh	Rpn11 inh
Cc1c(C(=O)N2CCN(c3ncccn3)CC2)oc2ccc(Cl)cc12	-8	/	0	2	2
COc1ccc(/C=C2/C(=O)OCc3cc(OC)c(OC)cc32)cc1	-1	3	0	-3	-1
C#CCOCCOCCOCCNc1nc(N2CCN(C(=O)CCCCCCCCCCNC(=O)[C@H](CCCCN)n3cc(CCO)nn3)CC2)nc(N2CCN(C(=O)CCCCCCCCCCNC(=O)[C@H](CCCN=C(N)N)n3cc(C[C@@H](C)CC)nn3)CC2)n1	164	5	-4	109*	77*
COc1ccc(OC)c(CN2C(=O)CSCC2(C)C(=O)Nc2c(C)cccc2C)c1 (centres undefined)	4	/	2	5	/
CCOc1ccccc1C(=O)NCc1ccc2c(c1)OCO2	1	-3	2	-9	-1
Cc1sc2c(c1C)C(O)=C(C(=O)Nc1ccccc1)S(=O)(=O)N2C	0	-4	1	5	4
COc1ccc(C(=O)NC(C)CCc2ccccc2)cc1[N+](=O)[O-] (centres undefined)	1	-1	1	-1	7
O=C1ON=C(c2ccccc2)/C1=C\c1ccco1	-4	19	-7	2	-6
COCc1cc(C)nc(SCc2ccc(Br)cc2)c1C#N	4	0	-1	2	-1
N=c1c(S(=O)(=O)c2ccc(Cl)cc2)cc2c(=O)n3ccccc3nc2n1Cc1ccco1	5	8	-24	40*	18
CC(C)NC(=O)c1sc(=S)n2c1[nH]c(=O)c1ccc(C(=O)NCCc3ccc(Cl)cc3)cc12	1	0	49*	2	22
CCN(CC)S(=O)(=O)c1ccc(OC(C)C)c(NC(=O)C2=COCCO2)c1	-1	-2	-2	-3	4
O=C(Nc1ccc(-c2nc3ccccc3[nH]2)cc1)c1ccco1	1	2	0	-3	5
NC(=O)c1nsc(C(=O)N(Cc2cccnc2)C(C(=O)NCc2ccc(F)cc2)c2ccc(O)cc2)c1N (centres undefined)	-2	2	-9	2	5
Cc1[nH]c2ccccc2c1C(=O)CSc1nc2cc(S(=O)(=O)N3CCCCC3)ccc2o1	4	6	-1	100*	8
O=C(CSc1nnc(COc2ccccc2Cl)o1)NC(=O)NCc1ccco1	-32	0	-1	26	-11
